We go through six molecules from ChEMBL document CHEMBL1121412, “Synthesis and anticancer activity of nitrosourea derivatives of phensuximide” (1980).

The subject of assay [1] is Mus musculus. Kind of assay: Animal weight difference at the Optimal dose of 100 mg/kg against mouse L1210 Leukemia; dose range ip 200-12.5 mg/kg. It is filed as functional. As to conditions: route intraperitoneal.
For assay [2], the system named is Mus musculus. As to the kind of experiment: Toxicity against mouse L1210 Leukemia as number of animals survived/number of animals treated at the Optimal dose of 200 mg/kg; 6/6, dose range ip 200-12.5 mg/kg. It is filed as functional. Particulars: route intraperitoneal.
In assay [3] the test system is Mus musculus. Kind of assay: Tested for cures, represents a 30-day survival, ratio of treated and control was reported; dose range ip 200-12.5 mg/kg. It is filed as functional.
In assay [4] the test system is Mus musculus. Kind of assay: Toxicity against Ependymoblastoma Tumor number of animals survived/number of animals treated at the Optimal dose of 12.0 mg/kg; dose range 12-0.75 mg/kg. It is filed as functional. In a few lines: (§1)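 Mouse ependymoblastoma implanted intracerebrally to test CNS antitumour activity. Groups of 10 mice were dosed on days 1-5 over the stated dose range. Toxicity is scored as survivors on day 5 after the first injection. Activity is given as % T/C at the optimum dose, and a cure is defined as 30-day survival.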

The test system of assay [5] is Mus musculus. As to the kind of experiment: Animal weight difference at the Optimal dose of 12.0 mg/kg against Ependymoblastoma Tumor; dose range 12-0.75 mg/kg. The assay is classed as functional.
Assay [6] concerns Mus musculus. Kind of assay: Tested for cures, represents a 30-day survival, ratio of treated and control against Ependymoblastoma Tumor was reported; dose range 12-0.75 mg/kg. The assay is classed as functional. In short, it runs like this: as §1
Assay [7] concerns Mus musculus. As to the kind of experiment: Tested for cures, represents a 30-day survival, ratio of treated and control was reported; dose range ip 50-6.25 mg/kg. The assay is classed as functional.
In assay [8] the test system is Mus musculus. Kind of assay: Animal weight difference at the Optimal dose of 25 mg/kg against mouse L1210 Leukemia; dose range ip 50-6.25 mg/kg. As to conditions: route intraperitoneal.
Assay [9] deals with Mus musculus. Kind of assay: Toxicity against mouse L1210 Leukemia as number of animals survived/number of animals treated at the Optimal dose of 25 mg/kg; 6/6, dose range ip 50-6.25 mg/kg. Particulars: route intraperitoneal.
The test system of assay [10] is Mus musculus. As to the kind of experiment: Toxicity against mouse L1210 Leukemia as number of animals survived/number of animals treated at the Optimal dose of 200 mg/kg; 5/6, dose range ip 400-12.5 mg/kg. The assay is classed as functional. Particulars: route intraperitoneal.
The test system of assay [11] is Mus musculus. As to the kind of experiment: Animal weight difference at the Optimal dose of 200 mg/kg against mouse L1210 Leukemia; dose range ip 400-12.5 mg/kg. It is filed as functional. As to conditions: route intraperitoneal.
For assay [12], the system named is L1210 leukemia (Mus musculus). Kind of assay: Tested for cures, represents a 30-day survival, ratio of treated and control against L1210 leukemia was reported; dose range ip 400-12.5 mg/kg.
The test system of assay [13] is Mus musculus. Kind of assay: Toxicity against mouse L1210 Leukemia as number of animals survived/number of animals treated at the Optimal dose of 100 mg/kg; 6/6, dose range ip 200-12.5 mg/kg. As to conditions: route intraperitoneal. It is filed as functional.
Assay [14] concerns Mus musculus. Kind of assay: Toxicity against mouse L1210 Leukemia as number of animals survived/number of animals treated at the Optimal dose of 50 mg/kg; 6/6, dose range ip 400-12.5 mg/kg. As to conditions: route intraperitoneal. It is filed as functional.
For assay [15], the system named is Mus musculus. As to the kind of experiment: Tested for cures, represents a 30-day survival, ratio of treated and control was reported; dose range ip 400-12.5 mg/kg. It is filed as functional.
Assay [16] deals with Mus musculus. As to the kind of experiment: Animal weight difference at the Optimal dose of 50 mg/kg against mouse L1210 Leukemia; dose range ip 400-12.5 mg/kg. Particulars: route intraperitoneal.
In assay [17] the test system is Mus musculus. As to the kind of experiment: Tested for cures, represents a 30-day survival, ratio of treated and control against Ependymoblastoma Tumor was reported; dose range 16-2 mg/kg. The assay is classed as functional. In a few lines:
as §1

For assay [18], the system named is Mus musculus. As to the kind of experiment: Animal weight difference at the Optimal dose of 16.0 mg/kg against Ependymoblastoma Tumor; dose range 16-2 mg/kg.
The subject of assay [19] is Mus musculus. Kind of assay: Toxicity against Ependymoblastoma Tumor number of animals survived/number of animals treated at the Optimal dose of 16.0 mg/kg; dose range 16-2 mg/kg.

A word on the T/C: it is the ratio of treated to control. `CCN(N=O)C(=O)Nc1ccc(C2CC(=O)N(C)C2=O)cc1` (stereo unspecified): the T-C in the assay on Mus musculus [1] was -3.8 g. The Ratio in the assay with Mus musculus [2] is recorded as 6. Also, the T/C in the assay with Mus musculus [3] is reported as 126%.

As for `CN1C(=O)CC(c2ccc(NC(=O)N(CCCl)N=O)cc2)C1=O` (stereo unspecified), the figures for the Ratio with Mus musculus [4] and in the assay on Mus musculus [9] were 9 and 6, respectively. For the same molecule, the T-C is -3.8 g with Mus musculus [5] and -4.6 g with Mus musculus [8]. In addition, the T/C in the assay with Mus musculus [6] is reported as 240%; in the assay with Mus musculus [7], 196%.

Consider `CCCCN(N=O)C(=O)Nc1ccc(C2CC(=O)N(C)C2=O)cc1` (stereo unspecified), for which the Ratio with Mus musculus [10] amounted to 5. Moreover, the T-C in the assay with Mus musculus [11] is reported as -2.8 g. Moreover, the T/C in assay [12] is 120%.

As to `CN(N=O)C(=O)Nc1ccc(C2CC(=O)N(C)C2=O)cc1` (stereo unspecified), the Ratio in the assay with Mus musculus [13] is reported as 6. Further, in the assay with Mus musculus [1], the T-C is recorded as -1.2 g. Besides, in the assay with Mus musculus [3], the T/C amounted to 127%.

Turning to `CCCN(N=O)C(=O)Nc1ccc(C2CC(=O)N(C)C2=O)cc1` (stereo unspecified), the Ratio in the assay on Mus musculus [14] was 6. In addition, the T/C in the assay with Mus musculus [15] came out at 109%. Besides, the T-C in the assay with Mus musculus [16] is 0.8 g.

As for `O=NN(CCCl)C(=O)NCCCl` [CARMUSTINE], the T/C in the assay on Mus musculus [17] was found to be 300%. In the assay with Mus musculus [18], this molecule returned a T-C of -3.4 g. Also, in the assay with Mus musculus [19], the Ratio is listed as 10.
